In ChEMBL document CHEMBL1152541, “Staurosporine tethered peptide ligands that target cAMP-dependent protein kinase (PKA): optimization and selectivity profiling” (Bioorg Med Chem, 2009):
*1 amine or outer side, *2 acyl side, *3 side chain or, on linkers, in order; H or OH if unused. Where a SMILES comes first, the peptide text is derived from it. Bridges are numbered along the chain shown (N, C = ends). [ ]: non-standard residue; d: D form. The star is where a group is joined. Staurosporine = CO[C@@H]1[C@H](N(C)*)C[C@H]2O[C@]1(C)n1c3ccccc3c3c4c(c5c6ccccc6n2c5c31)C(=O)NC4; Suc = O=C(CCC(=O)[*:2])[*:1]; Dap = NC[C@H](N)C(=O)O; βAla = NCCC(=O)O

Legend:
[1] = target: Receptor tyrosine-protein kinase erbB-2 (Homo sapiens) (UniProt P04626); test: Binding affinity to human ERBB2 at 500 nM by cell-based competition binding assay relative to control in presence of DTT
Outline: (§1)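 Commercial (Ambit) competitive kinase-binding panel of 90 kinases measured the binding profile. Run under reducing conditions of 7.5 mM DTT. Binding is expressed relative to control.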

[2] = target: T1, Bone morphogenetic protein receptor type-2 (Homo sapiens) (UniProt Q13873); test: Binding affinity to human BMPR2 at 500 nM by cell-based competition binding assay relative to control in presence of DTT
T1 sequence (whole entry): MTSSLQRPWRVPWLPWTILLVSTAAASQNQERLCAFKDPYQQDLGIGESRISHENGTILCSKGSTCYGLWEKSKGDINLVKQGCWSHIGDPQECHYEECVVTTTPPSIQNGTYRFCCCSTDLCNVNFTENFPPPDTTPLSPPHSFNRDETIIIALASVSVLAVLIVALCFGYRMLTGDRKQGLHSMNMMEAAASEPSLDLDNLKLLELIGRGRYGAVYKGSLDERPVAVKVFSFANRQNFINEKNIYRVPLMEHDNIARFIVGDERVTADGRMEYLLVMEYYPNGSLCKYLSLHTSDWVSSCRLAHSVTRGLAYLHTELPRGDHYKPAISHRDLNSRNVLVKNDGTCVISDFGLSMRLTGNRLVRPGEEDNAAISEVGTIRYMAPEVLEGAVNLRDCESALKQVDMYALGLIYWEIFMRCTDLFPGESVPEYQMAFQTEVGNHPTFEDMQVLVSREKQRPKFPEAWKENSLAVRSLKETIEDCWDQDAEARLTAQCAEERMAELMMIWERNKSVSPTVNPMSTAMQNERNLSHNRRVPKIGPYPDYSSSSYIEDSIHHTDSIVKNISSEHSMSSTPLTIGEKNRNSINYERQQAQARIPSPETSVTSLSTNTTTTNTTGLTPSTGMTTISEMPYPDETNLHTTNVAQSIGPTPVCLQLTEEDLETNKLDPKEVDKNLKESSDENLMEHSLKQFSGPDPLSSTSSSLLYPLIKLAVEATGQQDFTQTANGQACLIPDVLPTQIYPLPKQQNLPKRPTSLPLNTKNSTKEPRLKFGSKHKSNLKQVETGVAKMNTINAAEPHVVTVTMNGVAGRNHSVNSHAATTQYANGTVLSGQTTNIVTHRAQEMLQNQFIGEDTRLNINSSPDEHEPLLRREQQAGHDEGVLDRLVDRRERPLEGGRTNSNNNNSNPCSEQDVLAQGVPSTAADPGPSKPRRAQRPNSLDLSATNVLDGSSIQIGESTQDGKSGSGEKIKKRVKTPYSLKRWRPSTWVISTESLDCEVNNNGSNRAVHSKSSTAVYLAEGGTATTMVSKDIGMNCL
Outline: (§2)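 Kinase binding profiling ran on a commercial (Ambit) competitive binding screen against a panel of 90 kinases. The screen used reducing conditions with 7.5 mM DTT. To withstand the DTT, the bivalent ligand was tested as its amide isostere, with the disulfide replaced. A staurosporine derivative carrying a 3 β-alanine linker was run as the reference compound.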

[3] = target: RAC-beta serine/threonine-protein kinase (Homo sapiens) (UniProt P31751); test: Binding affinity to human AKT2 at 500 nM by cell-based competition binding assay relative to control in presence of DTT; outline: as §2
[4] = target: Platelet-derived growth factor receptor alpha (Homo sapiens) (UniProt P16234); test: Binding affinity to human PDGFRalpha at 500 nM by cell-based competition binding assay relative to control in presence of DTT
[5] = target: Dual specificity tyrosine-phosphorylation-regulated kinase 1B (Homo sapiens) (UniProt Q9Y463); test: Binding affinity to human DYRK1B at 500 nM by cell-based competition binding assay relative to control in presence of DTT; outline: as §1
[6] = target: Phosphatidylinositol 4,5-bisphosphate 3-kinase catalytic subunit gamma isoform (Homo sapiens) (UniProt P48736); test: Binding affinity to human PIK3Cgamma at 500 nM by cell-based competition binding assay relative to control in presence of DTT
[7] = target: Serine/threonine-protein kinase pim-1 (Homo sapiens) (UniProt P11309); test: Ratio of compound to staurosporine binding affinity to human PIM1 in presence of DTT
[8] = target: Proto-oncogene tyrosine-protein kinase receptor Ret (Homo sapiens) (UniProt P07949); test: Binding affinity to human RET at 200 nM by cell-based competition binding assay relative to control in presence of DTT
[9] = target: Mitogen-activated protein kinase 9 (Homo sapiens) (UniProt P45984); test: Binding affinity to human JNK2 at 200 nM by cell-based competition binding assay relative to control in presence of DTT
Outline: (§3)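 Competition binding screen (Ambit) across a panel of 90 kinases, scoring test ligand displacement of each kinase's binding relative to control. The screen ran under reducing conditions with 7.5 mM DTT.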

[10] = target: Mitogen-activated protein kinase kinase kinase 9 (Homo sapiens) (UniProt P80192); test: Binding affinity to human MLK1 at 50 nM by cell-based competition binding assay relative to control in presence of DTT
[11] = target: T2, Tyrosine-protein kinase ZAP-70 (Homo sapiens) (UniProt P43403); test: Binding affinity to human ZAP70 at 50 nM by cell-based competition binding assay relative to control in presence of DTT
T2 sequence (whole entry): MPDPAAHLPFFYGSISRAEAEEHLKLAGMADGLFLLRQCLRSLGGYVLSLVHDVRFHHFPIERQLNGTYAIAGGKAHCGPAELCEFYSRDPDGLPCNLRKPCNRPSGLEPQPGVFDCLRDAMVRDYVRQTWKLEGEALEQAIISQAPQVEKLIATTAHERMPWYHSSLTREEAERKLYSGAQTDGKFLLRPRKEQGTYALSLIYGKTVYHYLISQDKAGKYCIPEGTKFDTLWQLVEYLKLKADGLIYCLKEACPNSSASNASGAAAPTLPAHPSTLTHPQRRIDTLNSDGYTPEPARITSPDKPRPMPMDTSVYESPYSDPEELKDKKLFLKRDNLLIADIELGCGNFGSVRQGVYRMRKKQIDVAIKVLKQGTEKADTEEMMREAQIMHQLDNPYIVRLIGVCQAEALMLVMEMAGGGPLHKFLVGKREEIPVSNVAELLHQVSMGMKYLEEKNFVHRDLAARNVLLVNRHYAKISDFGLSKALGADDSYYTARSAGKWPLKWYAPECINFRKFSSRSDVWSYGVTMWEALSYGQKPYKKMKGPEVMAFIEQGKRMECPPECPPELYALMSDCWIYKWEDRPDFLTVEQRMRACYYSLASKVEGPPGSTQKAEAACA

[12] = target: Mitogen-activated protein kinase 9 (Homo sapiens) (UniProt P45984); test: Binding affinity to human JNK2 at 50 nM by cell-based competition binding assay relative to control in presence of DTT; outline: as §3
[13] = test system: Tyrosine-protein kinase ABL1 (Homo sapiens), P00519 [E255K]; test: Binding affinity to human ABL1 E255K mutant at 50 nM by cell-based competition binding assay relative to control in presence of DTT; outline: as §2
Tyrosine-protein kinase ABL1 (Homo sapiens), P00519 [E255K], sequence (P00519 whole entry E255K): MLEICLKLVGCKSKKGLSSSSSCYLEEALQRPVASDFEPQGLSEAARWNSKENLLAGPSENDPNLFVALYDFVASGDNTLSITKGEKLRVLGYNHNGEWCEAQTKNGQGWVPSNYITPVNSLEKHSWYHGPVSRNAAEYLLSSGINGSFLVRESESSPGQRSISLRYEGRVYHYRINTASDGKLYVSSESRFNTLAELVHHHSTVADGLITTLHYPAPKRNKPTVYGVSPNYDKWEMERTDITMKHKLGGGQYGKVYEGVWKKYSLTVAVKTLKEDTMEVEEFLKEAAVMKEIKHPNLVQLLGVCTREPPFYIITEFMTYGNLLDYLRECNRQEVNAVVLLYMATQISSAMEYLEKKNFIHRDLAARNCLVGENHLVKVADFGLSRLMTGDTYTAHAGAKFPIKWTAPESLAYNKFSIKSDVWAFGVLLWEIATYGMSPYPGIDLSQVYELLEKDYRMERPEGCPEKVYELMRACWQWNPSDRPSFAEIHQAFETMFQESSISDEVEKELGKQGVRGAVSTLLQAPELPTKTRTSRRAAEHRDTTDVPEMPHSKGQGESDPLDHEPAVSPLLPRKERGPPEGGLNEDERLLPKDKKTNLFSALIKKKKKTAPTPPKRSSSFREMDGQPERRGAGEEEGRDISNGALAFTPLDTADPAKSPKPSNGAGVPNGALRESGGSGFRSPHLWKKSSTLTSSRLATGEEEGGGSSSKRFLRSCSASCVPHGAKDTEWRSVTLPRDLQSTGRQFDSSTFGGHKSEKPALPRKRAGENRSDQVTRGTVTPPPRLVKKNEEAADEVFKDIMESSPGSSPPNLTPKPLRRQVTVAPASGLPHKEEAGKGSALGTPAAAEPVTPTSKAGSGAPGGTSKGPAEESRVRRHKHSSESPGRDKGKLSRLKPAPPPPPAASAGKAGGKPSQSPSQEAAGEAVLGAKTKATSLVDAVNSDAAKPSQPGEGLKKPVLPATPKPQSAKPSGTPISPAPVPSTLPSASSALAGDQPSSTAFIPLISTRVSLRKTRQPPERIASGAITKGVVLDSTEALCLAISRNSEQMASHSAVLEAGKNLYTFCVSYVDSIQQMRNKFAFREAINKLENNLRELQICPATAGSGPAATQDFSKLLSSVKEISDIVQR

Mitogen-activated protein kinase 9 (Homo sapiens), sequence (P45984 whole entry, looked up): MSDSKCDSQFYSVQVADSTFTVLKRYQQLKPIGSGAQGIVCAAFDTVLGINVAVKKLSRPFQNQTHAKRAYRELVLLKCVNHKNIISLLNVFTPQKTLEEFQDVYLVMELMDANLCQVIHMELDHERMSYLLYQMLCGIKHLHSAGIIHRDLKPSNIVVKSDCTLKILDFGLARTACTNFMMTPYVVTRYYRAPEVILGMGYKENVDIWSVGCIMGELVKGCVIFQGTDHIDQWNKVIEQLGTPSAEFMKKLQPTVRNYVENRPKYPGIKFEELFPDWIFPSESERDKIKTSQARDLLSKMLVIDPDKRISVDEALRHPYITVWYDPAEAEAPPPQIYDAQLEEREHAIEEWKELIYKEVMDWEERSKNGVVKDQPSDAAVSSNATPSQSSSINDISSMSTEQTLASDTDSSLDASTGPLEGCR
Serine/threonine-protein kinase pim-1 (Homo sapiens), sequence (P11309 whole entry, looked up): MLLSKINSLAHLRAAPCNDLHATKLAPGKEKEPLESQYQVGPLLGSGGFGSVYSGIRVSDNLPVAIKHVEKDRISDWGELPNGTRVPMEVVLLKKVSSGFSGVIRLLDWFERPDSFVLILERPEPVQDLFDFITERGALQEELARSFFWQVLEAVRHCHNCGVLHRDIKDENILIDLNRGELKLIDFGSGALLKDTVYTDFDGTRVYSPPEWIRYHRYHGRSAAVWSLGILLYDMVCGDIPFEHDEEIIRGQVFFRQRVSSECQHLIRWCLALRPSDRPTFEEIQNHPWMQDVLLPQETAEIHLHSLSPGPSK
Dual specificity tyrosine-phosphorylation-regulated kinase 1B (Homo sapiens), sequence (Q9Y463 whole entry, looked up, canonical isoform): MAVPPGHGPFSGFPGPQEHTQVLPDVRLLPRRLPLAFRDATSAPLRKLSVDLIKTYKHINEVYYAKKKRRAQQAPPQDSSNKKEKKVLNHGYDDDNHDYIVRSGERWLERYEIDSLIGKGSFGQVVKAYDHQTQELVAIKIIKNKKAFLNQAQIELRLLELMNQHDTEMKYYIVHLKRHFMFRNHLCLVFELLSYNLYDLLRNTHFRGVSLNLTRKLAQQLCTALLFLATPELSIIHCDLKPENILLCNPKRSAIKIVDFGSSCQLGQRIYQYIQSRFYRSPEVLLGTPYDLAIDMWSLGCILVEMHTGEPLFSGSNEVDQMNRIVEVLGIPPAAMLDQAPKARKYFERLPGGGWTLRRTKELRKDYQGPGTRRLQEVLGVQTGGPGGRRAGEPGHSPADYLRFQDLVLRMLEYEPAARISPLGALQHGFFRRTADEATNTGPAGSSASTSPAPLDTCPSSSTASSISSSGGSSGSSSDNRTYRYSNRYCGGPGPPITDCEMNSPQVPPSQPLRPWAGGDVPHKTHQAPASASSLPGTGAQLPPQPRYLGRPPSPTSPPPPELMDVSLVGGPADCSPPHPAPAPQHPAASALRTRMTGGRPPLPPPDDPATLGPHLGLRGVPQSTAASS
Receptor tyrosine-protein kinase erbB-2 (Homo sapiens), sequence (P04626 whole entry): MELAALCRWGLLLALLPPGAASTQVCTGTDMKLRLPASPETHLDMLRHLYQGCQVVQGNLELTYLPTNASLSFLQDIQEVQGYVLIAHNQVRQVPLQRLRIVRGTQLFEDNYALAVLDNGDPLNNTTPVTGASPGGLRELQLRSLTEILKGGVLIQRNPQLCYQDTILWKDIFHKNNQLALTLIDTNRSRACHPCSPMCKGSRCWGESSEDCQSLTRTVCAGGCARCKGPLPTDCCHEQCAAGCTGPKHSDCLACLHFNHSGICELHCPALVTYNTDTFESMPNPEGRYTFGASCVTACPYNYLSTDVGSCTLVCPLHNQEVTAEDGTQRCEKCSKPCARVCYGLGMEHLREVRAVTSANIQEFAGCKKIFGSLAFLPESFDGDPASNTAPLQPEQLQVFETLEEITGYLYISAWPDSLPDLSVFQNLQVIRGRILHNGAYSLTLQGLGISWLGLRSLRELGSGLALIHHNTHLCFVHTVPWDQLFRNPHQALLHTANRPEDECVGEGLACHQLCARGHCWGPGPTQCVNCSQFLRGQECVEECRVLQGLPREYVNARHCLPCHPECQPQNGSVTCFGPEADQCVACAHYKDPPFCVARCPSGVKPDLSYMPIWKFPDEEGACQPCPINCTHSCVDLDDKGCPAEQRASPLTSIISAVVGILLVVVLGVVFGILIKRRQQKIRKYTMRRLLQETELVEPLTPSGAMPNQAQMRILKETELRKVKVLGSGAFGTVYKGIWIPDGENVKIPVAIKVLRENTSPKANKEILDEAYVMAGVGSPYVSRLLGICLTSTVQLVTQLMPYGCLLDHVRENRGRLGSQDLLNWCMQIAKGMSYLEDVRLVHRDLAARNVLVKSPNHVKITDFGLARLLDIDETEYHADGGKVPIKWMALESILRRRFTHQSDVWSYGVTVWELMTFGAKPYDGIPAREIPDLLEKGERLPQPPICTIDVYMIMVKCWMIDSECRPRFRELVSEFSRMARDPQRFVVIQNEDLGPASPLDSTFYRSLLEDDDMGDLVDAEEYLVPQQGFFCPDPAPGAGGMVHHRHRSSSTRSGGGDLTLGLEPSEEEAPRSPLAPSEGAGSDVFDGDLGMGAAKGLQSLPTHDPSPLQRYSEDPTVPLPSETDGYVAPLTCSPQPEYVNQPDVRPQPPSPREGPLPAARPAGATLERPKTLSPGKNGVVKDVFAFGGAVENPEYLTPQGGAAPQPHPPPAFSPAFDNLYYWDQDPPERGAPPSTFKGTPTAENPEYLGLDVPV
Platelet-derived growth factor receptor alpha (Homo sapiens), sequence (P16234 whole entry): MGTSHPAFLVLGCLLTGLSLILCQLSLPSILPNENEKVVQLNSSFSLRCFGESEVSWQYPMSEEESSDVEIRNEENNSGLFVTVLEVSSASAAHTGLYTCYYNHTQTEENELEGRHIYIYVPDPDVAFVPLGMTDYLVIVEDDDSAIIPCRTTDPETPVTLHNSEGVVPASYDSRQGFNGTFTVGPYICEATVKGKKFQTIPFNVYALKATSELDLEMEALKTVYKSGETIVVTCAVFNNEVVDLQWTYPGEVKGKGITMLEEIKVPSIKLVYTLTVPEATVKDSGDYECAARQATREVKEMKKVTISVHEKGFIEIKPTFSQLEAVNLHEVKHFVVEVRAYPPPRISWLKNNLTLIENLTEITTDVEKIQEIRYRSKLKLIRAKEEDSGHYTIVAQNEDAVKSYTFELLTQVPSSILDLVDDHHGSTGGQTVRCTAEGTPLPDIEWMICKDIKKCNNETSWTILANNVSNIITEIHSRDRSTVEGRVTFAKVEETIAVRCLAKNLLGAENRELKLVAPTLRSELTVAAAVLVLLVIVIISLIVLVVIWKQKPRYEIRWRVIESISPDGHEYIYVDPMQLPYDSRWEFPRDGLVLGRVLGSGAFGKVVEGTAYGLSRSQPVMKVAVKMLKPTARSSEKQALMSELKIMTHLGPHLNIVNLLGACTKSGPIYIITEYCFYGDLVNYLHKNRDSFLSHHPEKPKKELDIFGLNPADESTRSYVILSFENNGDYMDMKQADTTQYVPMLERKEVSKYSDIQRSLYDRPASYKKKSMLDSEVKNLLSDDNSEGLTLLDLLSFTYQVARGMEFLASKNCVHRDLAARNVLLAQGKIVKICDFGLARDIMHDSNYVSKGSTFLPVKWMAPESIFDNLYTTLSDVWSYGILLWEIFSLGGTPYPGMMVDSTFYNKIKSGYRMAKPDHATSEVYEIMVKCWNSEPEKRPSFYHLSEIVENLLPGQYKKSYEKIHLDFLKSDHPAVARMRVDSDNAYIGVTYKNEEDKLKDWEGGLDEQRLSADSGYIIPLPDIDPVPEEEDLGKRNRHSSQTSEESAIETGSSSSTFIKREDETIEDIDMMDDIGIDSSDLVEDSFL

CO[C@@H]1[C@H](N(C)C(=O)CCC(=O)NCCC(=O)NCCC(=O)NCCC(N)=O)C[C@H]2O[C@]1(C)n1c3ccccc3c3c4c(c5c6ccccc6n2c5c31)C(=O)NC4
Activity [1]: 95% | Activity [2]: 100% | Activity [3]: 37% | Activity [4]: 7% | Activity [5]: 5.6% | Activity [6]: 15% | Selectivity ratio [7]: 31

CO[C@@H]1[C@H](N(C)C(=O)CCC(=O)NCCC(=O)NCCC(=O)NCCC(=O)NCCC(=O)NCCC(=O)NCCC(=O)NCCC(=O)N[C@H]2CSSC[C@@H](C(=O)NCC(N)=O)NC(=O)CNC(=O)[C@H](Cc3ccccc3)NC(=O)[C@H](C(C)C)NC(=O)[C@H](CCCNC(=N)N)NC(=O)[C@H](Cc3ccccc3)NC(=O)[C@H](C(C)C)NC2=O)C[C@H]2O[C@]1(C)n1c3ccccc3c3c4c(c5c6ccccc6n2c5c31)C(=O)NC4 ({Staurosporine-Suc-βAla-βAla-βAla-βAla-βAla-βAla-βAla}-CVFRVFGCG-NH2; disulfide 1-8)
Activity [8]: 40% | Activity [9]: 89%

CO[C@@H]1[C@H](N(C)C(=O)CCC(=O)NCCC(=O)NCCC(=O)NCCC(=O)NCCC(=O)NCCC(=O)NCCC(=O)NCCC(=O)N[C@H]2CNC(=O)C[C@@H](C(N)=O)NC(=O)CNC(=O)[C@H](Cc3ccccc3)NC(=O)[C@H](C(C)C)NC(=O)[C@H](CCCNC(=N)N)NC(=O)[C@H](Cc3ccccc3)NC(=O)[C@H](C(C)C)NC2=O)C[C@H]2O[C@]1(C)n1c3ccccc3c3c4c(c5c6ccccc6n2c5c31)C(=O)NC4 ({Staurosporine-Suc-βAla-βAla-βAla-βAla-βAla-βAla-βAla}-[Dap]VFRVFGD-NH2; lactam 1-8)
Activity [10]: 5.5% | Activity [11]: 57% | Activity [12]: 88% | Activity [13]: 97%
